Assay results taken from publication PMC4092037 (American journal of reproductive immunology (New York, N.Y. …, 2013).
Where two headings read alike, the source gives them in different places. Each block holds one molecule with its values, some of them ahead of it. Ends that are not written are not given here.

How the values were obtained:
WT/HEK293 cells [1] = experiment: cAMP assay, WT/HEK293; type: cell-based; conditions: 30 min at 37°C
Outline: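 Wild-type HEK293 cells were plated at 5 × 10^5/well, cultured for 24 h and serum-starved for 4 h. Exposed for 30 min at 37°C to test compound, forskolin 10 μM, both together, or medium. Washed with cold PBS and lysed. Lysate cAMP was measured by kit and normalised to total protein (BCA); conditioned medium was also assayed. Mean ± S.E.M.; one-way ANOVA with SNK test.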

human CMKLR1 [2] = target: T1, human CMKLR1 (Homo sapiens, UniProt Q99788); experiment: cAMP assay, huCMKLR1/HEK293; type: cell-based; conditions: forskolin 10 μM, 30 min at 37°C
T1 sequence (Q99788 1-373): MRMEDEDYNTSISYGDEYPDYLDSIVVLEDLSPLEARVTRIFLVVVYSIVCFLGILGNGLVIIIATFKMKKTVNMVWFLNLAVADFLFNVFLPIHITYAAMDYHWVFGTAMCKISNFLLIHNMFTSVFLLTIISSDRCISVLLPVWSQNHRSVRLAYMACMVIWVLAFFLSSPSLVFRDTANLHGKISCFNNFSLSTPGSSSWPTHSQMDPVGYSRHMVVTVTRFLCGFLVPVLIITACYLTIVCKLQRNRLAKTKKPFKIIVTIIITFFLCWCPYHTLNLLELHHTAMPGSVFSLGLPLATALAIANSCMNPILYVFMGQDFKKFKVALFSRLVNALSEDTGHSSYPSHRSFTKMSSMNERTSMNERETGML

human CMKLR1 [3] = target: T1, human CMKLR1; experiment: In vitro transwell chemotaxis assay, huCMKLR1/L1.2; type: cell-based; conditions: for chemotaxis: 4 h at 37°C, fluorescence 560/580 nm
primary Leydig cells [4] = experiment: Testosterone production, primary Leydig cell culture; type: cell-based, Sprague-Dawley rat; conditions: 24 h; for hCG-stimulated testosterone production: hCG 0.01 IU/mL, vs hCG group
Outline: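 Leydig cells came from five male rats aged 3–4 months. Decapsulated testes were digested for 15 min at 34°C in DMEM/F12-0.1% BSA with 0.5 mg/mL collagenase IA and 0.25 mg/mL soybean trypsin inhibitor. Filtered, purified on a Percoll gradient, cultured at 34°C, 5% CO2, and purity checked by 3β-HSD staining. Treated for 24 h with test compound ± hCG 0.01 IU/mL. Medium testosterone by 125I RIA; mean ± S.E.M.; ANOVA/SNK.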

antral follicles [5] = experiment: Progesterone production, antral follicle culture; type: cell-based, Sprague-Dawley rat; conditions: hCG 0.01 IU/mL, 6 h, vs hCG group
Outline: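 Immature female rats (21–23 days) were primed with PMSG, 30 IU i.p. per rat. Follicles over 900 μm were isolated 48 h later into ice-cold saline and preincubated at 3 per well in DMEM/F12-0.1% BSA at 37°C. Treated for 6 h with test compound, alone or with hCG 0.01 IU/mL. Medium progesterone measured by 125I RIA (sensitivity 0.02 ng/mL). Mean ± S.E.M.; one-way ANOVA with SNK test.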

human GPR1 = target: T2, human GPR1 (Homo sapiens, UniProt P46091); experiment: Radioligand binding assay, huGPR1/HEK293
T2 sequence (P46091 1-355): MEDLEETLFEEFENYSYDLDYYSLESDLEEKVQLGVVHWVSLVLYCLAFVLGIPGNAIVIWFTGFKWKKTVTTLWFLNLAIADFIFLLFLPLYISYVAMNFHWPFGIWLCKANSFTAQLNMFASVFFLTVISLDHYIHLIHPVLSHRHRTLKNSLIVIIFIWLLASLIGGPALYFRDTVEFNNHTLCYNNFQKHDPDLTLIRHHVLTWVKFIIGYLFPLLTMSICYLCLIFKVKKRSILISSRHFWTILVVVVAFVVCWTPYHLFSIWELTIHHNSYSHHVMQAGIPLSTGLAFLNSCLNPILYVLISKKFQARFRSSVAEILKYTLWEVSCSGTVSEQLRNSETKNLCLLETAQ
Outline: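 Competition binding on intact huGPR1/HEK293 cells, with neuronostatin as the negative-control peptide. After incubation, cells were pelleted at 1000 × g for 10 min, washed three times, and counted in a γ-spectrophotometer.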

human CMKLR1 [6] = target: T1, human CMKLR1; experiment: Radioligand binding assay, huCMKLR1/HEK293
human CMKLR1 [7] = target: T1, human CMKLR1; experiment: Receptor internalization assay, huCMKLR1/HEK293; type: cell-based; conditions: 100 nM, 30 min at 37°C, confocal, four independent experiments
human granulose cell = conditions: human granulosa cells; cited from earlier work
CMKLR1 [8] = conditions: cited from earlier work
GPR1 = conditions: cited from earlier work
CCRL2 = conditions: cited from earlier work
WT/HEK293 cells [9] = experiment: C-FOS gene expression; type: cell-based; conditions: 30 nM, 30 min at 37°C, data not shown
WT/HEK293 cells [10] = experiment: Immunocytochemistry of C-FOS, WT/HEK293; type: cell-based; conditions: 100 nM, 30 min at 37°C
Outline: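 Coverslips coated with 0.1% gelatin. […] Fixed in 4% paraformaldehyde for 30 min and permeabilised with 0.1% Triton X-100 for 10 min. Stained with rabbit anti-C-FOS overnight at 4°C, then Alexa-488 anti-rabbit for 1 h, with DAPI nuclear stain. Imaged by confocal microscopy.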

WT/HEK293 cells [11] = experiment: Internalization assay, wild-type HEK293; type: cell-based; conditions: 100 nM, 30 min at 37°C, confocal
Outline: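 Cells were grown on 0.1% gelatin-coated coverslips and serum-starved for 4 h at 50–60% confluence. […] Fixed in 4% paraformaldehyde and permeabilised with 0.1% Triton X-100. Stained overnight at 4°C with rat anti-human CMKLR1 mAb, then Alexa-488 anti-rat for 2 h, with DAPI. Examined by confocal microscopy; four independent experiments.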

WT/L1.2 cells = experiment: In vitro transwell chemotaxis assay, WT/L1.2; type: cell-based; conditions: 0.3, 1, 10, 100 nM, 4 h at 37°C
Outline: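 Wild-type L1.2 cells were pretreated overnight with sodium butyrate. […] After 4 h migration at 37°C, cells in the lower chamber were stained with CellTiter Blue and read by fluorescence at 560/580 nm. Run in parallel with the CMKLR1-transfected line.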

primary Leydig cells [12] = experiment: Steroidogenic enzyme gene expression, primary Leydig cells; type: cell-based, Sprague-Dawley rat; conditions: beta-actin reference, 24 h
Outline: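 Leydig cells from testes of five Sprague-Dawley males (3–4 months): collagenase IA digestion, 15 min at 34°C; 70 μm filtration; Percoll gradient (1.030–1.096 g/mL); culture at 34°C, 5% CO2; purity by 3β-HSD staining.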

antral follicles [13] = experiment: Steroidogenic enzyme gene expression, antral follicles; type: cell-based, Sprague-Dawley rat; conditions: large antral follicles, beta-actin reference, 6 h
CMKLR1 [14] = conditions: cited from earlier work; remark: listed apart in the source

chemotaxis (human CMKLR1 [3]; 1 nM): no chemotactic actions | chemotaxis (human CMKLR1 [3]; 10 nM): no chemotactic actions
Molecule: AGEDPHSFYFPGQFA [huC-15]
hCG-stimulated testosterone production (primary Leydig cells [4]; 100 nM): no such kind of suppression

IC50 (human GPR1): 5 nM | IC50 (human CMKLR1 [6]): 2.5 nM
Molecule: IAQAGEDPHGYFLPGQFAFS [mC-20]

IC50 (human GPR1): 3.5 nM | IC50 (human CMKLR1 [6]): 1.6 nM
Molecule: VQRAGEDPHSFYFPGQFAFS [huC-20]

IC50 (human GPR1; read-out: IC50 (displacement of iodochemerin), huGPR1/HEK293 cells, about 1,000,000 per tube, 2 nM iodochemerin, 16 h at 23°C): 0.5 nM
Molecule: huChemerin: Human recombinant chemerin purchased from R&D Systems
forskolin-stimulated cAMP production (WT/HEK293 cells [1]; 10 nM peptide/protein + 10 μM forskolin cotreatment): no effect | C-FOS gene expression (WT/HEK293 cells [9]): No such stimulation | C-FOS protein expression (WT/HEK293 cells [10]): No such stimulation | internalization (WT/HEK293 cells [11]): No internalization observed | chemotactic response (WT/L1.2 cells): no chemotactic response

17β-HSD gene expression (antral follicles [13]): not affected | StAR gene expression (antral follicles [13]): not affected | p450scc gene expression (antral follicles [13]): not affected | 3β-HSD gene expression (antral follicles [13]; with hCG): suppression of 3β-HSD gene expression
B1: mChemerin: mouse recombinant chemerin purchased from R&D Systems (protein, UniProt Q9DD06 21-156, looked up)
Retinoic acid receptor …: EPELSETQRRSLQVALEEFHKHPPVQLAFQEIGVDRAEEVLFSAGTFVRLEFKLQQTNCPKKDWKKPECTIKPNGRRRKCLACIKMDPKGKILGRIVHCPILKQGPQDPQELQCIKIAQAGEDPHGYFLPGQFAFS
17β-HSD gene expression (primary Leydig cells [12]): not affected | StAR gene expression (primary Leydig cells [12]): not affected | p450scc gene expression (primary Leydig cells [12]): not affected | 3β-HSD gene expression (primary Leydig cells [12]; with hCG): suppression of 3β-HSD gene expression | hCG-stimulated progesterone production (antral follicles [5]; 10 nM): effective | hCG-stimulated progesterone production (antral follicles [5]; 100 nM): effective | hCG-stimulated testosterone production (primary Leydig cells [4]; 1 nM): suppressed | hCG-stimulated testosterone production (primary Leydig cells [4]; 10 nM): suppressed | hCG-stimulated testosterone production (primary Leydig cells [4]; 100 nM): suppressed | basal testosterone production (primary Leydig cells [4]; no hCG, 1, 10, 100 nM): No effect was observed

Further lines, the molecule ahead of its results:

Molecule: C=C[C@@]1(C)CC(=O)[C@]2(O)[C@@]3(C)[C@@H](O)CCC(C)(C)[C@@H]3[C@H](O)[C@H](OC(C)=O)[C@@]2(C)O1 [forskolin, reference compound]
increase in cAMP production (WT/HEK293 cells [1]; forskolin 10 μM): more than 50 fold | increase in cAMP production (human CMKLR1 [2]): more than 50 fold

Molecule: C-20: 20 amino acid chemerin-derived peptide; used without species prefix for huC-20 or mC-20 (VQRAGEDPHSFYFPGQFAFS)
lowest effective dose for chemotaxis (human CMKLR1 [3]; of 0.3, 1, 10, 100 nM tested): 1 nM | hCG-stimulated progesterone production (antral follicles [5]; 1 nM): not effective | hCG-stimulated progesterone production (antral follicles [5]; 10 nM): not effective | hCG-stimulated testosterone production (primary Leydig cells [4]; 1 nM): not effective | hCG-stimulated testosterone production (primary Leydig cells [4]; 10 nM): not effective

Molecule: LRQFLQKSLAAAT [NTS]
chemotaxis (human CMKLR1 [3]; 1 nM): no chemotactic actions | chemotaxis (human CMKLR1 [3]; 10 nM): no chemotactic actions | CMKLR1 internalization (human CMKLR1 [7]): negative control

Molecule: chemerin: The active protein of 137 amino acids in human was named chemerin
IGF-1-induced progesterone and estradiol secretion (human granulose cell): inhibited | leukocyte chemotaxis (CMKLR1 [8]): promotes leukocyte chemotaxis | receptor internalization (CMKLR1 [8]): triggers receptor internalization | receptor internalization (GPR1): stimulates receptor internalization | internalization and chemotaxis (CCRL2): stimulates neither internalization nor chemotaxis

B2: prochemerin: secreted as an inactive precursor, which is 143 amino acids long in human (protein, UniProt Q99969 21-163, looked up)
pro-form: ELTEAQRRGLQVALEEFHKHPPVQWAFQETSVESAVDTPFPAGIFVRLEFKLQQTSCRKRDWKKPECKVRPNGRKRKCLACIKLGSEDKVLGRLVHCPIETQVLREAEEHQETQCLRVQRAGEDPHSFYFPGQFAFSKALPRS
modifications: pro-form
affinity for CMKLR1 (CMKLR1 [14]): very low affinity
